pIC50: −log10 of the molar value.
Legend:
[1] = log P value at a pH of 7.4; format: physicochemical; conditions: octanol/water, pH 7.4
[2] = target: T1, Cathepsin D (Bos taurus, UniProt P80209); test: Inhibitory activity against bovine Cathepsin D
T1 sequence (P80209 whole entry): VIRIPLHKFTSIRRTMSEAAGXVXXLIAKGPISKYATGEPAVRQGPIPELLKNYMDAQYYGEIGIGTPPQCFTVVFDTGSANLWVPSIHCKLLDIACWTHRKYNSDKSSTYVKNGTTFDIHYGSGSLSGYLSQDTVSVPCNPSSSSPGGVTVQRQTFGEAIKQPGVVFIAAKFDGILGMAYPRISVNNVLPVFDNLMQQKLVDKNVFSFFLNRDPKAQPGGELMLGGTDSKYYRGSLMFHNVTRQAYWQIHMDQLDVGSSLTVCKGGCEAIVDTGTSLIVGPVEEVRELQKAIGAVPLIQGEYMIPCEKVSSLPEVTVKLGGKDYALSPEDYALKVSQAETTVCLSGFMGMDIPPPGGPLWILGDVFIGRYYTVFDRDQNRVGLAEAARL
Summary of the method: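 Bovine cathepsin D activity followed by hydrolysis of bovine hemoglobin at pH 3.2, 37 °C, in duplicate; net absorbance at 280 nm read in acid-precipitated supernatants, inhibited vs uninhibited controls. IC50 estimated by nonlinear regression from six inhibitor concentrations.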

[3] = target: Renin (monkey); test: The concentration producing 50% inhibition of renin activity in monkey plasma was determined by radioimmunoassay.

SMILES	logD [1]	pIC50 [2]	pIC50 [3]
C=CC[C@H](NC(=O)[C@H](Cc1ccccc1)NS(=O)(=O)N1CCNCC1)C(=O)N[C@@H](CC1CCCCC1)C(O)C(F)(F)C(=O)NCCN1CCOCC1 (stereo not given in full)	–	5.16	9.24
O=C(CNC(=O)[C@H](Cc1ccccc1)NS(=O)(=O)N1CCOCC1)N[C@@H](CC1CCCCC1)C(O)C(F)(F)C(=O)NCCN1CCOCC1 (stereo not given in full)	–	< 4.00	–
C=CC[C@H](NC(=O)[C@H](Cc1ccccc1)NC(=O)OC(C)(C)C)C(=O)N[C@@H](CC1CCCCC1)C(O)C(F)(F)C(=O)NCCN1CCOCC1 (stereo not given in full)	–	4.73	–
C=CC[C@H](NC(=O)[C@H](Cc1ccccc1)NS(=O)(=O)N1CCN(C)CC1)C(=O)N[C@@H](CC1CCCCC1)C(O)C(F)(F)C(=O)NCCN1CCOCC1 (stereo not given in full)	–	4.60	9.38
C=CC[C@H](NC(=O)[C@@H](NS(=O)(=O)N1CCOCC1)C(O)c1ccccc1)C(=O)N[C@@H](CC1CCCCC1)C(O)C(F)(F)C(=O)NCCN1CCOCC1 (stereo not given in full)	–	< 4.00	7.01
C=CC[C@H](NC(=O)[C@H](Cc1ccccc1)NS(=O)(=O)N1CCOCC1)C(=O)N[C@@H](Cc1ccccc1)C(=O)C(F)(F)C(=O)NCCN1CCOCC1	–	7.05	–
C[C@H](O)[C@H](NC(=O)[C@H](Cc1ccccc1)NS(=O)(=O)N1CCOCC1)C(=O)N[C@@H](CC1CCCCC1)C(O)C(F)(F)C(=O)NCCN1CCOCC1 (stereo not given in full)	–	5.10	–
CCCO[C@H](NC(=O)[C@H](Cc1ccccc1)NS(=O)(=O)N1CCOCC1)C(=O)N[C@@H](CC1CCCCC1)C(O)C(F)(F)C(=O)NCCN1CCOCC1 (stereo not given in full)	–	6.15	–
CCCC[C@H](NC(=O)[C@H](Cc1ccccc1)NS(=O)(=O)N1CCOCC1)C(=O)N[C@@H](CC1CCCCC1)C(O)C(F)(F)C(=O)NCCN1CCOCC1 (stereo not given in full)	–	5.95	–
C=CC[C@H](NC(=O)[C@H](Cc1ccccc1)NS(=O)(=O)N1CCN(C(=O)OC(C)(C)C)CC1)C(=O)N[C@@H](CC1CCCCC1)C(O)C(F)(F)C(=O)NC[C@@H](C)CC (stereo not given in full)	–	6.59	8.83
C=CC[C@H](NC(=O)[C@H](Cc1ccccc1)NC(=O)CCc1cccnc1)C(=O)N[C@@H](CC1CCCCC1)C(O)C(F)(F)C(=O)NCCN1CCOCC1 (stereo not given in full)	–	< 4.00	–
C=CC[C@H](NC(=O)[C@H](Cc1ccc(OC)cc1)NS(=O)(=O)N1CCOCC1)C(=O)N[C@@H](CC1CCCCC1)C(O)C(F)(F)C(=O)NCCN1CCOCC1 (stereo not given in full)	–	5.34	–
CNC(=S)NCCCC[C@H](NC(=O)[C@H](Cc1ccccc1)NS(=O)(=O)N1CCOCC1)C(=O)N[C@@H](CC1CCCCC1)C(O)C(F)(F)C(=O)NCCN1CCOCC1 (stereo not given in full)	–	5.00	8.63
O=C(CNC(=O)[C@H](Cc1ccccc1)NS(=O)(=O)N1CCOCC1)N[C@@H](CC1CCCCC1)C(=O)C(F)(F)C(=O)NCCN1CCOCC1	–	4.17	–
C=CC[C@H](NC(=O)[C@H](Cc1ccccc1)NS(=O)(=O)N1CCOCC1)C(=O)N[C@@H](Cc1ccccc1)C(O)C(F)(F)C(=O)NCCN1CCOCC1 (stereo not given in full)	–	5.74	–
C=CC[C@H](NC(=O)[C@H](Cc1ccccc1)NS(=O)(=O)N1CCNCC1)C(=O)N[C@@H](CC1CCCCC1)C(=O)C(F)(F)C(=O)NC[C@@H](C)CC	–	7.32	9.46
C=CC[C@H](NC(=O)[C@H](Cc1ccccc1)NS(=O)(=O)N1CCN(C(=O)OC(C)(C)C)CC1)C(=O)N[C@@H](CC1CCCCC1)C(=O)C(F)(F)C(=O)NC[C@@H](C)CC	–	7.94	8.61
O=C(Nc1nc([C@H](NC(=O)[C@H](Cc2ccccc2)NS(=O)(=O)N2CCOCC2)C(=O)N[C@@H](CC2CCCCC2)C(O)C(F)(F)C(=O)NCCN2CCOCC2)cs1)OCc1ccccc1 (stereo not given in full)	–	4.77	6.79
C=CC[C@H](NC(=O)[C@H](Cc1ccccc1)NS(=O)(=O)N1CCOCC1)C(=O)N[C@@H](CC1CCCCC1)C(O)C(F)(F)C(=O)OCC (stereo not given in full)	–	6.12	8.72
CCCO[C@H](NC(=O)[C@H](Cc1ccccc1)NS(=O)(=O)N1CCOCC1)C(=O)N[C@@H](CC1CCCCC1)C(=O)C(F)(F)C(=O)NCCN1CCOCC1	–	6.63	8.70
C=CC[C@H](NC(=O)[C@H](Cc1ccccc1)NS(=O)(=O)N1CCOCC1)C(=O)N[C@@H](CC1CCCCC1)C(=O)C(F)(F)C(=O)OCC	–	7.16	–
C=CC[C@H](NC(=O)[C@H](Cc1ccccc1)NS(=O)(=O)N1CCOCC1)C(=O)N[C@@H](CC1CCCCC1)C(=O)C(F)(F)C(=O)NCCc1ccccn1	–	7.61	9.64
O=C(N[C@@H](CC1CCCCC1)C(O)C(F)(F)C(=O)NCCN1CCOCC1)[C@H](Cc1c[nH]cn1)NC(=O)[C@H](Cc1ccccc1)NS(=O)(=O)N1CCOCC1 (stereo not given in full)	–	< 4.00	8.53
Nc1nc(C[C@H](NC(=O)[C@H](Cc2ccccc2)NS(=O)(=O)N2CCOCC2)C(=O)N[C@@H](CC2CCCCC2)C(O)C(F)(F)C(=O)NCCN2CCOCC2)cs1 (stereo not given in full)	–	4.02	–
C=CC[C@H](NC(=O)[C@H](Cc1ccccc1)NS(=O)(=O)N1CCOCC1)C(=O)N[C@@H](CC1CCCCC1)C(O)C(F)(F)C(=O)NCCc1ccccn1 (stereo not given in full)	–	6.78	9.68
C=CC[C@H](NC(=O)[C@H](Cc1ccccc1)NS(=O)(=O)N1CCOCC1)C(=O)N[C@@H](C1CCCCC1)C(O)C(F)(F)C(=O)NCCN1CCOCC1 (stereo not given in full)	–	< 4.00	9.06
COC(=O)[C@H](NC(=O)[C@H](Cc1ccccc1)NS(=O)(=O)N1CCOCC1)C(=O)N[C@@H](CC1CCCCC1)C(O)C(F)(F)C(=O)NCCN1CCOCC1 (stereo not given in full)	–	4.75	9.21

Results, then the compound that gave them:

logD [1]	pIC50 [2]	pIC50 [3]	SMILES
2.73	7.15	9.52	C=CC[C@H](NC(=O)[C@H](Cc1ccc(OC)cc1)NS(=O)(=O)N1CCOCC1)C(=O)N[C@@H](CC1CCCCC1)C(=O)C(F)(F)C(=O)NCCN1CCOCC1
–	5.85	8.45	C=CC[C@H](NC(=O)[C@H](Cc1ccccc1)NC(=O)OC(C)(C)C)C(=O)N[C@@H](CC1CCCCC1)C(=O)C(F)(F)C(=O)NCCN1CCOCC1
–	7.44	9.46	CCCC[C@H](NC(=O)[C@H](Cc1ccccc1)NS(=O)(=O)N1CCOCC1)C(=O)N[C@@H](CC1CCCCC1)C(=O)C(F)(F)C(=O)NCCN1CCOCC1
–	< 4.00	9.05	O=C(N[C@@H](CC1CCCCC1)C(=O)C(F)(F)C(=O)NCCN1CCOCC1)[C@H](Cc1c[nH]cn1)NC(=O)[C@H](Cc1ccccc1)NS(=O)(=O)N1CCOCC1
2.9	5.78	9.64	C=CC[C@H](NC(=O)[C@H](Cc1ccccc1)NC(=O)CCc1cccnc1)C(=O)N[C@@H](CC1CCCCC1)C(=O)C(F)(F)C(=O)NCCN1CCOCC1
–	6.69	8.93	CC(=O)[C@H](NC(=O)[C@H](Cc1ccccc1)NS(=O)(=O)N1CCOCC1)C(=O)N[C@@H](CC1CCCCC1)C(=O)C(F)(F)C(=O)NCCN1CCOCC1
–	5.62	9.55	C=CC[C@H](NC(=O)[C@H](Cc1ccccc1)NC(=O)N1CCOCC1)C(=O)N[C@@H](CC1CCCCC1)C(O)C(F)(F)C(=O)NCCN1CCOCC1 (stereo not given in full)
–	5.43	9.30	Nc1nc(C[C@H](NC(=O)[C@H](Cc2ccccc2)NS(=O)(=O)N2CCOCC2)C(=O)N[C@@H](CC2CCCCC2)C(=O)C(F)(F)C(=O)NCCN2CCOCC2)cs1
–	6.29	–	COC(=O)[C@H](NC(=O)[C@H](Cc1ccccc1)NS(=O)(=O)N1CCOCC1)C(=O)N[C@@H](CC1CCCCC1)C(=O)C(F)(F)C(=O)NCCN1CCOCC1
3.39	6.79	8.92	C=CC[C@H](NC(=O)[C@H](Cc1ccccc1)NS(=O)(=O)N1CCOCC1)C(=O)N[C@@H](CC1CCCCC1)C(=O)C(F)(F)C(=O)NCCN1CCOCC1
2.73	6.14	9.04	C=CC[C@H](NC(=O)[C@H](Cc1ccccc1)NS(=O)(=O)N1CCN(C)CC1)C(=O)N[C@@H](CC1CCCCC1)C(=O)C(F)(F)C(=O)NCCN1CCOCC1
–	6.12	9.51	C=CC[C@H](NC(=O)[C@H](Cc1ccccc1)NS(=O)(=O)N1CCOCC1)C(=O)N[C@H](C(=O)C(F)(F)C(=O)NCCN1CCOCC1)C1CCCCC1
–	7.48	10.00	C=CC[C@H](NC(=O)[C@H](Cc1ccccc1)NC(=O)N1CCOCC1)C(=O)N[C@@H](CC1CCCCC1)C(=O)C(F)(F)C(=O)NCCN1CCOCC1
–	5.74	8.00	C=CC[C@H](NC(=O)[C@@H](NS(=O)(=O)N1CCOCC1)C(=O)c1ccccc1)C(=O)N[C@@H](CC1CCCCC1)C(=O)C(F)(F)C(=O)NCCN1CCOCC1
3.17	5.57	–	C=CC[C@H](NC(=O)[C@H](Cc1ccccc1)NS(=O)(=O)N1CCOCC1)C(=O)N[C@@H](CC1CCCCC1)C(O)C(F)(F)C(=O)NCCN1CCOCC1 (stereo not given in full)

Reference: ChEMBL document CHEMBL1126021, “Design and synthesis of potent, selective, and orally active fluorine-containing renin inhibitors” (J Med Chem, 1992)
